Source: ChEMBL document CHEMBL3351845, “Synthesis and in vitro stability of amino acid prodrugs of 6-β-naltrexol for microneedle-enhanced transdermal delivery” (Bioorg Med Chem Lett, 2014)

What was measured:
[1] = Stability in pH 5.0 0.3 M acetate buffer assessed as time duration in which 90% produg stability at 1 mg by HPLC method; format: physicochemical; conditions: in vitro
Method in brief: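 Roughly 1 mg prodrug was added to 10 mL of 0.3 M acetate buffer, pH 5.0, thermostated at 32 °C, then vortexed 1 min and filtered through 0.45 μm nylon. Degradation was followed over time by C-8 reversed-phase HPLC with UV at 215 or 278 nm, mobile phase 70:30 ACN:aqueous TFA/octane sulfonate, pH 3.0. t90 is the time to 10% loss; runs in duplicate.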

[2] = Half life in pH 7.4 25 mM HEPES buffered Hank's balanced salt solution at assessed as prodrug hydrolysis 1 mg by HPLC method; format: physicochemical; conditions: buffer
Method in brief: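 About 1 mg prodrug went into 10 mL of 25 mM HEPES-buffered Hanks' balanced salt solution, pH 7.4, held at 37 °C. The mixture was vortexed 1 min and filtered through 0.45 μm nylon. Samples were run by reversed-phase C-8 HPLC with UV at 215 or 278 nm, mobile phase 70:30 ACN:aqueous 0.1% TFA/0.065% octane sulfonate, pH 3.0. Half-life was read from pseudo-first-order hydrolysis; duplicate runs.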

[3] = test system: Plasma; test: Half life in 50% human plasma in presence of 50% PBS buffer assessed prodrug hydrolysis by HPLC method; format: ADME, cell-free
Method in brief: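 Each prodrug was made up as a DMSO stock, and 40.0 μL was added to 760.0 μL of 50% human plasma in 50% PBS (pH 7.4), pre-warmed to 37 °C. Aliquots taken at set times got salicylamide internal standard, were vortexed, centrifuged, dried under N2, and taken up in methanol/0.04% HFBA. Analysis used gradient HPLC on a phenyl column against an eight-point calibration. Kapp came from log(AUC prodrug/AUC IS) versus time; n=3, mean ± SD.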

[4] = Solubility in pH 7.4 25 mM HEPES buffered Hank's balanced salt solution by HPLC method; format: physicochemical; conditions: buffer

Row | Structure (SMILES) | Time [1] [days] | t1/2 [2] [h] | t1/2 [3] [h] | solubility [4]
1 | C[C@H](N)C(=O)O[C@@H]1CC[C@@]2(O)[C@H]3Cc4ccc(O)c5c4[C@@]2(CCN3CC2CC2)[C@H]1O5 | 0.412 | – | – | –
2 | CC(C)[C@H](N)C(=O)O[C@@H]1CC[C@@]2(O)[C@H]3Cc4ccc(O)c5c4[C@@]2(CCN3CC2CC2)[C@H]1O5 | 5.2 | 11.5 | 18.2 | –
3 | CC(C)C[C@H](N)C(=O)O[C@@H]1CC[C@@]2(O)[C@H]3Cc4ccc(O)c5c4[C@@]2(CCN3CC2CC2)[C@H]1O5 | 0.9 | – | – | –
4 | CCC(C)[C@H](N)C(=O)O[C@@H]1CC[C@@]2(O)[C@H]3Cc4ccc(O)c5c4[C@@]2(CCN3CC2CC2)[C@H]1O5 (some centres not stated) | 14 | 22 | 31.2 | Insoluble
5 | NCCC(=O)O[C@@H]1CC[C@@]2(O)[C@H]3Cc4ccc(O)c5c4[C@@]2(CCN3CC2CC2)[C@H]1O5 | 5.6 | 12 | – | –
6 | O=C(O[C@@H]1CC[C@@]2(O)[C@H]3Cc4ccc(O)c5c4[C@@]2(CCN3CC2CC2)[C@H]1O5)[C@@H]1CCCN1 | 0.217 | – | – | –
